Assays:
L1210 = experiment: Concentration of compound required to inhibit the cellular protein biosynthesis by 50%; type: functional, cell-based; conditions: Mus musculus
Summary of the method: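 Murine L1210 leukemia cells grown in RPMI 1640 with 5% fetal calf serum, penicillin/streptomycin, 37 °C, 5% CO2, passaged every 2–3 days. Log-phase cells seeded at final 0.05×10^6 cells/mL and exposed 48 h. Growth inhibition read as cellular protein content; EC50 = concentration giving 50% inhibition. At least four runs, mean ± SEM.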

[1] = molecular target: NADH-ubiquinone oxidoreductase chain 4 (Homo sapiens) (UniProt P03905); experiment: (§1) Concentration of substrate at which the amount of total cytochrome c reduction is decreased by 10%; type: functional
NADH-ubiquinone oxidoreductase chain 4 (Homo sapiens), sequence (P03905 whole entry, looked up): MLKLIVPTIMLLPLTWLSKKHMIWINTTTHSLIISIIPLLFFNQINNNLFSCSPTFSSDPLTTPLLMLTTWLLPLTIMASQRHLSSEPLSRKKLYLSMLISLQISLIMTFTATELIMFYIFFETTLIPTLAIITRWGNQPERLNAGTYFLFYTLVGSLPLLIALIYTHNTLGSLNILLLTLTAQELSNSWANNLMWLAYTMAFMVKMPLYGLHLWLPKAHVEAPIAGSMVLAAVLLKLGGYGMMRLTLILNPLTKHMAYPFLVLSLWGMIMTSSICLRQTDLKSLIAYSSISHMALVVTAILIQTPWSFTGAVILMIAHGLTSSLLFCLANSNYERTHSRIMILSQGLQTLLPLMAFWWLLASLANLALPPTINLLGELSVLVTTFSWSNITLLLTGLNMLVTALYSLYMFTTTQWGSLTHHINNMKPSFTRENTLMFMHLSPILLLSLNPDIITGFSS
Summary of the method: (§2)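 NADH dehydrogenase substrate assay: decrease in enzymatic cytochrome c reduction at low NADH. Mixture of […], 0–200 μM compound, 10 μM NADH, 0.125 units/mL NADH dehydrogenase, 50 μg/mL SOD, 0.50 M HEPES pH 7.4. IC10 = substrate concentration reducing total cytochrome c reduction by 10%.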

[2] = molecular target: NADH-ubiquinone oxidoreductase chain 4 (Homo sapiens) (UniProt P03905); experiment: (§3) Activity of NADH dehydrogenase was determined; type: functional
Summary of the method: (§4)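 Enzymatic NADH oxidation stimulated by compound: reaction with 100 μM test compound, 100 μM NADH, NADH dehydrogenase at the stated activity, in 0.05 M HEPES pH 7.4.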

P388 [3] = experiment: ratio of medium survival time of the treated to the control mice at the dose of 12.50 (mg/kg); type: functional, Mus musculus
P388 [4] = experiment: ratio of medium survival time of the treated to the control mice at the dose of 3.12 (mg/kg); type: functional, Mus musculus
P388 [5] = experiment: ratio of medium survival time of the treated to the control mice at the dose of 6.25 (mg/kg); type: functional, Mus musculus
[6] = Ratio of toxic deaths/survivors 7 days after the day 5 injection as a measure of drug toxicity at the dose of 12.50 (mg/kg); type: functional
Summary of the method: (§5)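 P388 leukemia model in (BALB/c × DBA/2) F1 mice, 10^6 cells ip on day 0. Toxicity was scored as toxic deaths/survivors 7 days after the day-5 injection.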

[7] = NADH oxidation by the compound was determined; type: functional; summary of the method: as §4
[8] = Ratio of toxic deaths/survivors 7 days after the day 5 injection as a measure of drug toxicity at the dose of 6.25 (mg/kg); type: functional; summary of the method: as §5
[9] = Ratio of toxic deaths/survivors 7 days after the day 5 injection as a measure of drug toxicity at the dose of 3.12 (mg/kg); type: functional; summary of the method: as §5
Equus caballus = organism: Equus caballus; experiment: as §1; type: functional; summary of the method: as §2
[10] = as §3; type: functional; summary of the method: as §4
P388 [11] = experiment: (§6) Ratio of medium survival time of the treated to the control mice at the dose of 100 (mg/kg); type: functional, Mus musculus
P388 [12] = experiment: Ratio of medium survival time of the treated to the control mice at the dose of 50 (mg/kg); type: functional, Mus musculus
[13] = Ratio of toxic deaths/survivors 7 days after the day 5 injection as a measure of drug toxicity at the dose of 100 (mg/kg); type: organism-based; conditions: in vivo, 168 h; summary of the method: as §5
[14] = Ratio of toxic deaths/survivors 7 days after the day 5 injection as a measure of drug toxicity at the dose of 50 (mg/kg); type: organism-based; conditions: in vivo, 168 h; summary of the method: as §5
P388 [15] = experiment: ratio of medium survival time of the treated to the control mice at the dose of 50 (mg/kg); type: functional, Mus musculus
P388 [16] = experiment: ratio of medium survival time of the treated to the control mice at the dose of 25 (mg/kg); type: functional, Mus musculus
[17] = Ratio of toxic deaths/survivors 7 days after the day 5 injection as a measure of drug toxicity at the dose of 25 (mg/kg); type: organism-based; conditions: in vivo, 168 h; summary of the method: as §5
Mus musculus [18] = experiment: as §6; type: functional
[19] = Ratio of toxic deaths/survivors 7 days after the day 5 injection as a measure of drug toxicity at the dose of 200 (mg/kg); type: organism-based; conditions: in vivo, 168 h; summary of the method: as §5
Mus musculus [20] = experiment: Ratio of medium survival time of the treated to the control mice at the dose of 200 (mg/kg); type: functional
[21] = Ratio of toxic deaths/survivors 7 days after the day 5 injection as a measure of drug toxicity; conditions: 168 h; summary of the method: as §5

For `O=C1c2ccccc2C(=O)c2c(NCCNCCO)ccc(NCCNCCO)c21` [AMETANTRONE], which EC50 (L1210) is on record?
Its EC50 is 275 nM.

What about the IC10 [1] of the same compound?
The IC10 was 114000 nM.

What about the Activity [2] of the same compound?
The Activity was 0.75 units ml-1.

And the T/C (P388 [3])?
Its T/C is 300%.

What about the T/C (P388 [4]) of the same compound?
The T/C was 190%.

What about the T/C (P388 [5]) of the same compound?
Its T/C is 210%.

What about the ToxD/Surv [6] of the same compound?
Its ToxD/Surv is 6.

And the Oxidation [7]?
The Oxidation was 8.8 µM/min.

And the ToxD/Surv [8]?
The ToxD/Surv was 6.

And the ToxD/Surv [9]?
The ToxD/Surv was 6.

With `CNCCNc1ccc2ncnc3c2c1C(=O)c1ccccc1-3` as the compound, how does the EC50 (L1210) read?
The EC50 was 268 nM.

What about the IC10 (Equus caballus) of the same compound?
The IC10 was over 300000 nM.

What about the Activity [10] of the same compound?
Its Activity is 0.75 U/mL.

And the T/C (P388 [11])?
Its T/C is 164%.

And the T/C (P388 [12])?
The T/C was 146%.

And the ToxD/Surv [13]?
The ToxD/Surv was 6.

What about the Activity [7] of the same compound?
The Activity was 7.6 µM/min.

What about the ToxD/Surv [14] of the same compound?
Its ToxD/Surv is 6.

What does the source list for `NCCCNc1ccc2ncnc3c2c1C(=O)c1ccccc1-3`?
EC50 (L1210): 546 nM; IC10 (Equus caballus): > 300000 nM; Activity [10]: 0.75 U/mL; T/C (P388 [11]): 127%; T/C (P388 [12]): 127%; ToxD/Surv [13]: 4; Activity [7]: 4.7 µM/min; ToxD/Surv [14]: 7

What does the source list for `CN(C)CCNc1ccc2ncnc3c2c1C(=O)c1ccccc1-3`?
EC50 (L1210): 203 nM; IC10 (Equus caballus): > 300000 nM; Activity [10]: 0.75 U/mL; T/C (P388 [11]): 209%; T/C (P388 [15]): 155%; ToxD/Surv [13]: 6; Activity [7]: 6.5 µM/min; ToxD/Surv [14]: 6

With `CCN(CC)CCNc1ccc2ncnc3c2c1C(=O)c1ccccc1-3` as the compound, how does the EC50 (L1210) read?
Its EC50 is 460 nM.

What about the IC10 (Equus caballus) of the same compound?
The IC10 was over 300000 nM.

What about the Activity [10] of the same compound?
The Activity was 0.75 U/mL.

And the T/C (P388 [11])?
The T/C was 180%.

What about the T/C (P388 [12]) of the same compound?
The T/C was 140%.

What about the ToxD/Surv [13] of the same compound?
Its ToxD/Surv is 7.

What about the Activity [7] of the same compound?
The Activity was 7 µM/min.

What about the ToxD/Surv [14] of the same compound?
The ToxD/Surv was 5.

For `COc1cccc2c1C(=O)c1c(O)c3c(c(O)c1C2=O)C[C@@](O)(C(C)=O)C[C@@H]3O[C@H]1C[C@H](N)[C@H](O)[C@H](C)O1`, which IC10 ([1]; Equus caballus) is on record?
Its IC10 is 2000 nM.

And the Activity [2]?
The Activity was 0.15 units ml-1.

And the Oxidation [7]?
The Oxidation was 33 µM/min.

With `NCCNc1ccc2ncnc3c2c1C(=O)c1ccccc1-3` as the compound, how does the EC50 (L1210) read?
The EC50 was 379 nM.

And the IC10 (Equus caballus)?
The IC10 was over 300000 nM.

What about the Activity [10] of the same compound?
The Activity was 0.75 U/mL.

And the T/C (P388 [12])?
Its T/C is 150%.

And the T/C (P388 [16])?
Its T/C is 140%.

And the Activity [7]?
The Activity was 4.5 µM/min.

What about the ToxD/Surv [17] of the same compound?
The ToxD/Surv was 7.

What about the ToxD/Surv [14] of the same compound?
Its ToxD/Surv is 7.

With `Nc1ccc2ncnc3c2c1C(=O)c1ccccc1-3` as the compound, how does the EC50 (L1210) read?
The EC50 was 945 nM.

What about the T/C (Mus musculus [18]) of the same compound?
Its T/C is 100%.

What about the ToxD/Surv [13] of the same compound?
The ToxD/Surv was 0.

What about the ToxD/Surv [19] of the same compound?
The ToxD/Surv was 0.

What about the T/C (Mus musculus [20]) of the same compound?
Its T/C is 100%.

With `O=C1c2ccccc2-c2ncnc3ccc(NCCNCCO)c1c23` as the compound, how does the EC50 (L1210) read?
The EC50 was 296 nM.

And the IC10 ([1]; Equus caballus)?
Its IC10 is over 300000 nM.

What about the Activity [10] of the same compound?
Its Activity is 0.75 U/mL.

What about the T/C (P388 [11]) of the same compound?
Its T/C is 255%.

What about the T/C (P388 [12]) of the same compound?
The T/C was 173%.

What about the Activity [7] of the same compound?
The Activity was 7.4 µM/min.

And the ToxD/Surv [21]?
The ToxD/Surv was 7.

With `COc1cccc2c1C(=O)c1c(O)c3c(c(O)c1C2=O)C[C@@](O)(C(=O)CO)C[C@@H]3O[C@H]1C[C@H](N)[C@H](O)[C@H](C)O1` as the compound, how does the Activity [2] read?
Its Activity is 0.15 units ml-1.

What about the Oxidation [7] of the same compound?
Its Oxidation is 30.1 µM/min.

Source: ChEMBL document CHEMBL1126673, “6-[(aminoalkyl)amino]-substituted 7H-benzo[e]perimidin-7-ones as novel antineoplastic agents. Synthesis and biological evaluation” (J Med Chem, 1993)
